{"source": "ChEMBL document CHEMBL1151419", "about": "“Antimicrobial effect of halocidin-derived peptide in a mouse model of Listeria infection” (Antimicrob Agents Chemother, 2007)", "key": {"Enterococcus faecium [1]": {"tested_on": "Enterococcus faecium", "assay": "Antimicrobial activity against vancomycin-resistant Enterococcus faecium CCARM 5029 after 18 hrs by broth microdilution assay in presence of 150 mM NaCl", "type": "functional", "conditions": "CCARM 5029, 18 h", "method_in_brief": "(§1)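 Same broth microdilution, but the medium was Mueller-Hinton broth supplemented with 150 mM NaCl. Inoculum 2 x 10^5 CFU/ml final. Peptide twofold series in 0.01% acetic acid (stocks 640 to 10 µg/ml). After 18 h at 37°C, MIC read as the lowest concentration with no visible growth.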"}, "Staphylococcus aureus [2]": {"tested_on": "Staphylococcus aureus", "assay": "Antimicrobial activity against methicillin-resistant Staphylococcus aureus CCARM 3695 treated with supernatant containing 2 mg drug incubated for 10 mins with PBS containing 50 % normal human serum centrifuged for 3 hrs by radial diffusion assay", "type": "functional, organism-based", "method_in_brief": "(§2)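 2 mg peptide incubated 10 min at 37°C in 2 ml PBS, either serum-free or with 50% heat-treated normal human serum. Spun 3 h at 295,000 x g, 4°C. Then 5 µl of supernatant tested by radial diffusion against mid-log MRSA (4 x 10^6 CFU/ml underlay, 3 h at 37°C, overlay, overnight); clear zones measured.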"}, "Staphylococcus aureus [3]": {"tested_on": "Staphylococcus aureus", "assay": "Antimicrobial activity against methicillin-resistant Staphylococcus aureus CCARM 3695 treated with supernatant containing 2 mg drug incubated for 10 mins with PBS centrifuged for 3 hrs by radial diffusion assay", "type": "functional, organism-based", "method_in_brief": "as §2"}, "[4]": {"assay": "Stability in human serum assessed as drug remaining at 1 mg/ml after 4 hrs", "type": "ADME, cell-free", "conditions": "read-out: Stability", "method_in_brief": "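At 0, 2, 4 and 8 h, 200-µl aliquots were quenched with 20 µl of 1% TFA, held 10 min at 4°C, and centrifuged. Remaining peptide was quantified by HPLC peak area relative to the unincubated sample. Triplicate runs.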"}, "[5]": {"assay": "Stability in human serum assessed as half life at 1 mg/ml", "type": "ADME, cell-free"}, "Mus musculus": {"tested_on": "Mus musculus", "assay": "Toxicity in BALB/c mouse assessed as lethality at 4 mg/kg, iv repeated 4 times at 1-day interval measured after 2 weeks", "type": "organism-based", "parameters": "dose 4 mg/kg, route intravenous", "conditions": "in vivo, 336 h", "method_in_brief": "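Uninfected mice (n = 10) given 4 mg/kg i.v., repeated four times at 1-day intervals. Deaths monitored for 2 weeks.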"}, "Listeria monocytogenes [6]": {"tested_on": "Listeria monocytogenes", "assay": "Antimicrobial activity against Listeria monocytogenes ATCC 19111 infected in BALB/c mouse assessed as survival of mouse at 4 mg/kg, iv administered immediately after bacterial challenge measured after 6 days", "type": "functional", "conditions": "ATCC 19111, 144 h", "method_in_brief": "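L. monocytogenes grown 18 h at 37°C in brain heart infusion broth and frozen at –80°C; viability checked by plating. Mice infected via tail vein with 2 x 10^5 bacteria each. A single 4 mg/kg i.v. dose in 100 µl PBS was given immediately or 2 h after infection; PBS vehicle controls. Ten mice per group; survivors counted daily for 15 days.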"}, "Listeria monocytogenes [7]": {"tested_on": "Listeria monocytogenes", "assay": "Antimicrobial activity against Listeria monocytogenes ATCC 19111 infected in BALB/c mouse assessed as reduction in number of recovered CFU in liver at 100 ug, iv measured after 3 days", "type": "functional, organism-based", "method_in_brief": "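Mice were infected i.v. with L. monocytogenes and immediately given 100 µg peptide in 100 µl PBS i.v.; PBS alone served as control. On days 1 and 3, liver and spleen were homogenized in PBS/0.1% BSA, serially diluted, and plated on TSA with 5% sheep blood. Colonies were counted after 18 h at 37°C. Three independent experiments; mean ± SD.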"}, "Listeria monocytogenes [8]": {"tested_on": "Listeria monocytogenes", "assay": "Antimicrobial activity against Listeria monocytogenes ATCC 19111 infected in BALB/c mouse at 4 mg/kg, iv in presence of increasing concentration of LTA", "type": "functional, organism-based", "parameters": "dose 4 mg/kg"}, "Listeria monocytogenes [9]": {"tested_on": "Listeria monocytogenes", "assay": "Antimicrobial activity against Listeria monocytogenes ATCC 19111 infected in BALB/c mouse at 4 mg/kg, iv in presence of increasing concentration of PGN", "type": "functional, organism-based", "parameters": "dose 4 mg/kg"}, "Listeria monocytogenes [10]": {"tested_on": "Listeria monocytogenes", "assay": "Antimicrobial activity against Listeria monocytogenes ATCC 19111 infected in BALB/c mouse at 4 mg/kg, iv in presence of increasing concentration of pustulan", "type": "functional, organism-based", "parameters": "dose 4 mg/kg"}, "Listeria monocytogenes [11]": {"tested_on": "Listeria monocytogenes", "assay": "Antimicrobial activity against Listeria monocytogenes ATCC 19111 infected in BALB/c mouse at 4 mg/kg, iv in presence of increasing concentration of mannan", "type": "functional, organism-based", "parameters": "dose 4 mg/kg"}, "Listeria monocytogenes [12]": {"tested_on": "Listeria monocytogenes", "assay": "Antibacterial activity against Listeria monocytogenes ATCC 19111 in assay tube containing mixture of erythrocyte/Listeria monocytogenes cells assessed as logarithmic reduction in CFU after 30 mins", "type": "functional", "method_in_brief": "(§3)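 Washed mid-log L. monocytogenes (final 1 x 10^5 CFU/ml) was mixed with human blood cells (final 5 x 10^8 cells/ml) and peptide (final 40 µg/ml) in PBS at 37°C. A peptide-free control was included. At 10, 20 and 30 min, aliquots were plated on TSA and colonies counted after overnight growth. Blood cells were counted by hemocytometer under light microscopy.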"}, "[13]": {"assay": "Toxicity in human erythrocytes assessed as hemolysis at 50 ug/ml relative to Triton X-100", "type": "cell-based, Erythrocyte", "conditions": "read-out: Activity", "method_in_brief": "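Peptide (20 µl) was mixed with 180 µl of a 2.5% (vol/vol) human RBC suspension in PBS and incubated 30 min at 37°C. PBS was added and samples centrifuged 3 min at 10,000 x g; supernatant A540 was read. Hemolysis was expressed relative to a peptide-free PBS blank and 1% Triton X-100 as 100%.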"}, "[14]": {"assay": "Toxicity against human erythrocytes in assay tube containing mixture of erythrocytes/Listeria monocytogenes cells at 40 ug/ml after 30 mins", "type": "cell-based", "conditions": "erythrocyte, 0.5 h", "method_in_brief": "as §3"}, "Staphylococcus aureus [15]": {"tested_on": "Staphylococcus aureus", "assay": "Antimicrobial activity against methicillin-resistant Staphylococcus aureus CCARM 3695 after 18 hrs by broth microdilution assay", "type": "functional", "conditions": "CCARM 3695, 18 h", "method_in_brief": "(§4)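 Broth microdilution (modified CLSI). Overnight stationary-phase Mueller-Hinton broth cultures diluted to 2 x 10^5 CFU/ml final. Peptide serially twofold diluted in 0.01% acetic acid (stock series 640 down to 10 µg/ml); 11 µl added to 100 µl of bacteria. After 18 h at 37°C, MIC taken as the lowest concentration preventing visible turbidity.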"}, "Staphylococcus aureus [16]": {"tested_on": "Staphylococcus aureus", "assay": "Antimicrobial activity against methicillin-resistant Staphylococcus aureus CCARM 3695 after 18 hrs by broth microdilution assay in presence of 150 mM NaCl", "type": "functional", "conditions": "CCARM 3695, 18 h", "method_in_brief": "as §1"}, "Listeria monocytogenes [17]": {"tested_on": "Listeria monocytogenes", "assay": "Antimicrobial activity against Listeria monocytogenes ATCC 19111 after 18 hrs by broth microdilution assay", "type": "functional", "conditions": "ATCC 19111, 18 h", "method_in_brief": "(§5)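 Bacteria were grown overnight to stationary phase in Mueller-Hinton broth at 37°C and diluted to 2 x 10^5 CFU/ml. Line 3 used MHB plus 150 mM NaCl. Peptide stock (640 µg/ml in 0.01% acetic acid) was twofold serially diluted to 10 µg/ml, and 11 µl was added per 100 µl of cells. Turbidity was read after 18 h at 37°C; MIC was the minimum concentration visibly inhibiting growth.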"}, "Listeria monocytogenes [18]": {"tested_on": "Listeria monocytogenes", "assay": "Antimicrobial activity against Listeria monocytogenes ATCC 19111 after 18 hrs by broth microdilution assay in presence of 150 mM NaCl", "type": "functional", "conditions": "ATCC 19111, 18 h", "method_in_brief": "as §5"}, "Enterococcus faecium [19]": {"tested_on": "Enterococcus faecium", "assay": "Antimicrobial activity against vancomycin-resistant Enterococcus faecium CCARM 5029 after 18 hrs by broth microdilution assay", "type": "functional", "conditions": "CCARM 5029, 18 h", "method_in_brief": "as §4"}}, "note": "The source made the active and inactive calls. The calls are words filed in the database; no cut-off is given here. Bridge positions count the residues as written; N and C are the ends. Peptide text beside a SMILES is read from it. I, II: the chains in the order shown.", "data": [{"smiles": "CC(C)C[C@H](NC(=O)CNC(=O)[C@H](Cc1cnc[nH]1)NC(=O)[C@H](Cc1cnc[nH]1)NC(=O)[C@H](CC(C)C)NC(=O)[C@H](CC(C)C)NC(=O)[C@H](C)N)C(=O)N[C@@H](CC(N)=O)C(=O)N[C@@H](CSSC[C@H](NC(=O)[C@H](CC(N)=O)NC(=O)[C@H](CC(C)C)NC(=O)CNC(=O)[C@H](Cc1cnc[nH]1)NC(=O)[C@H](Cc1cnc[nH]1)NC(=O)[C@H](CC(C)C)NC(=O)[C@H](CC(C)C)NC(=O)[C@H](C)NC(=O)[C@H](CC(N)=O)NC(=O)[C@H](CC(C)C)NC(=O)[C@H](Cc1c[nH]c2ccccc12)NC(=O)[C@@H](N)CCCCN)C(=O)N[C@@H](C)C(=O)N[C@@H](CCCCN)C(=O)NCC(=O)N[C@H](C(=O)N[C@@H](CC(C)C)C(=O)N[C@@H](C)C(=O)O)C(C)C)C(=O)N[C@@H](C)C(=O)N[C@@H](CCCCN)C(=O)NCC(=O)N[C@H](C(=O)N[C@@H](CC(C)C)C(=O)N[C@@H](C)C(=O)O)C(C)C", "note": "(I: H-KWLNALLHHGLNCAKGVLA-OH / II: H-ALLHHGLNCAKGVLA-OH; disulfide I:13-II:9)", "values": [{"measurement": "MIC", "setting": "Enterococcus faecium [1]", "value": 8, "unit": "µg/mL"}, {"measurement": "Activity", "setting": "Staphylococcus aureus [2]", "value": "Active"}, {"measurement": "Activity", "setting": "Staphylococcus aureus [3]", "value": "Active"}, {"measurement": "remaining at 4 h, 1 mg/ml", "setting": "[4]", "value": "> 70", "unit": "%"}, {"measurement": "half-life at 1 mg/ml", "setting": "[5]", "value": 6, "unit": "h"}, {"measurement": "Activity", "setting": "Mus musculus", "value": "Non-toxic"}, {"measurement": "survival at 4 mg/kg", "setting": "Listeria monocytogenes [6]", "value": 100, "unit": "%"}, {"measurement": "Activity", "setting": "Listeria monocytogenes [7]", "value": "Active"}, {"measurement": "Activity", "setting": "Listeria monocytogenes [8]", "value": "inactive"}, {"measurement": "Activity", "setting": "Listeria monocytogenes [9]", "value": "inactive"}, {"measurement": "Activity", "setting": "Listeria monocytogenes [10]", "value": "Active"}, {"measurement": "Activity", "setting": "Listeria monocytogenes [11]", "value": "Active"}, {"measurement": "Activity", "setting": "Listeria monocytogenes [12]", "value": 3}, {"measurement": "hemolysis at 50 ug/ml", "setting": "[13]", "value": 4.5, "unit": "%"}, {"measurement": "Activity", "setting": "[14]", "value": "Non-toxic"}, {"measurement": "MIC", "setting": "Staphylococcus aureus [15]", "value": 8, "unit": "µg/mL"}, {"measurement": "MIC", "setting": "Staphylococcus aureus [16]", "value": 16, "unit": "µg/mL"}, {"measurement": "MIC", "setting": "Listeria monocytogenes [17]", "value": 4, "unit": "µg/mL"}, {"measurement": "MIC", "setting": "Listeria monocytogenes [18]", "value": 16, "unit": "µg/mL"}, {"measurement": "MIC", "setting": "Enterococcus faecium [19]", "value": 8, "unit": "µg/mL"}]}]}
